The test system of one test is Burkitts lymphoma cell. Put plainly: Cytotoxic activity against was measured human Burkitt lymphoma cell lines. The class given is functional, cell-based. In short, it runs like this:
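CA46 Burkitt lymphoma cells in 5.0-mL suspension culture, counted after 24 h at 37 °C under 5% CO₂. IC₅₀ = drug concentration halving the increase in cell number. Highest concentration 100 nM. At least two independent experiments.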

For test [1], the species on record is Bos taurus. Kind of test: Polymerizing activity of tubulin in glutamate against bovine brain tubulin homogenate was measured at 0.8M concentrations. The class given is functional. In short, it runs like this: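 Bovine brain tubulin, purified to electrophoretic homogeneity, in 0.8 M monosodium glutamate (from 2 M stock, pH 6.6), room temperature, no GTP. Polymer removed by centrifugation. IC₅₀ = concentration reducing supernatant protein by 50% relative to drug-free control. Maximum 40 µM. At least three independent experiments, or at least two for IC₅₀ over 40 µM.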

In test [2] the test system is Panel colon (Carcinoma cell lines). Kind of test: Cytotoxic activity was measured against human colon carcinoma cell lines. The class given is functional, cell-based. The gist of the method: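 HCT116 colon carcinoma monolayers in 96-well plates, 48 h at 37 °C under 5% CO₂. Cell protein measured. IC₅₀ = concentration giving 50% inhibition of the increase in cell protein.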

The species named for test [3] is Bos taurus. Put plainly: Polymerizing activity of microtubule protein against the twice cycled microtubule protein. The class given is functional. In short, it runs like this:
(§1)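 Twice-cycled microtubule protein, stored in liquid nitrogen, at 1.0 mg/mL final in 0.1 M MES, 1 mM EGTA, 0.5 mM MgCl₂, pH 6.6, 37 °C, no GTP. Compound at 2.5, 5.0 and 10 µM. Absorbance read every 10 s and initial linear slopes taken. EC0.01 = interpolated concentration giving an initial slope of 0.01 A unit/min.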

Test [4] is filed under the species Bos taurus. Put plainly: Polymerizing activity of tubulin in glutamate against bovine brain tubulin homogenate was measured at 0.4 M concentrations. The class given is functional. In short, it runs like this:
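Purified, electrophoretically homogeneous bovine brain tubulin assembled at room temperature without GTP or Mg²⁺ in 0.4 M monosodium glutamate (from 2 M stock, pH 6.6). Polymer pelleted by centrifugation. IC₅₀ = drug concentration lowering supernatant protein by 50% versus no-drug control. Up to 40 µM. At least three independent experiments, or at least two where IC₅₀ exceeded 40 µM.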

The subject of test [5] is Panel ovarian (Carcinoma cell lines). Kind of test: Cytotoxic activity was measured against human Ovarian carcinoma cell lines. The class given is functional, cell-based. The gist of the method:
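Ovarian carcinoma line 1A9, a subclone of A2780, grown as monolayers in 96-well plates for 96 h at 37 °C, 5% CO₂. Cell protein quantitated (Skehan method). IC₅₀ = concentration inhibiting the increase in cell protein by 50%.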

The test system of another test is ptx-10/22. Put plainly: Relative resistance was measured against human paclitaxel-resistant cell lines. The class given is functional, cell-based. The settings on record: 1A9(PTX22).
For test [6], the species on record is Bos taurus. Put plainly: Polymerizing activity of microtubule protein. The class given is functional. The gist of the method:
as §1

Each structure is given as a SMILES string. Bounds are passed on as bounds.

Take `CC(=O)O[C@H]1C(=O)[C@@]2(C)[C@H]([C@H](OC(=O)c3cccc([N+](=O)[O-])c3)[C@]3(O)C[C@H](OC(=O)[C@H](O)[C@@H](NC(=O)c4ccccc4)c4ccccc4)C(C)=C1C3(C)C)[C@]1(OC(C)=O)CO[C@@H]1C[C@@H]2O`: the half-maximal inhibitory concentration (IC50) was 1 relative to paclitaxel with Burkitts lymphoma cell; 1.6 relative to paclitaxel in the test listed under Bos taurus [1]; 0.88 relative to paclitaxel in test [2]; > 1.7 relative to paclitaxel in the test filed under Bos taurus [4]; 1.3 relative to paclitaxel in test [5]. The compound also had an EC0.01 (relative to paclitaxel) in the test filed under Bos taurus [3] of 0.69. The same compound returned a relative resistance in the test with ptx-10/22 of 0.76.

Take `CSc1cccc(C(=O)O[C@H]2[C@@H]3[C@]4(OC(C)=O)CO[C@@H]4C[C@H](O)[C@@]3(C)C(=O)[C@H](OC(C)=O)C3=C(C)[C@@H](OC(=O)[C@H](O)[C@@H](NC(=O)c4ccccc4)c4ccccc4)C[C@]2(O)C3(C)C)c1`: the IC50 was 1 relative to paclitaxel with Burkitts lymphoma cell, 2.7 relative to paclitaxel in the test filed under Bos taurus [1], > 1.7 relative to paclitaxel in the test listed under Bos taurus [4] and 3.3 relative to paclitaxel in test [5]. The same compound returned a relative resistance in the test with ptx-10/22 of 0.52.

`CC(=O)O[C@H]1C(=O)[C@@]2(C)[C@H]([C@H](OC(=O)c3ccc(F)c(F)c3)[C@]3(O)C[C@H](OC(=O)[C@H](O)[C@@H](NC(=O)c4ccccc4)c4ccccc4)C(C)=C1C3(C)C)[C@]1(OC(C)=O)CO[C@@H]1C[C@@H]2O`: the IC50 in the test with Burkitts lymphoma cell is 0.33 relative to paclitaxel; in the test filed under Bos taurus [1] it was 3.1 relative to paclitaxel; in test [2], 2.7 relative to paclitaxel; in the test listed under Bos taurus [4], > 1.7 relative to paclitaxel; in test [5], 3.4 relative to paclitaxel. The compound also came in with an EC0.01 (relative to paclitaxel) in the test listed under Bos taurus [3] of 2.2. Moreover, in the test on ptx-10/22, the relative resistance came out at 0.57.

Turning to `CC(=O)O[C@H]1C(=O)[C@@]2(C)[C@H]([C@H](OC(=O)c3cccc(F)c3)[C@]3(O)C[C@H](OC(=O)[C@H](O)[C@@H](NC(=O)c4ccccc4)c4ccccc4)C(C)=C1C3(C)C)[C@]1(OC(C)=O)CO[C@@H]1C[C@@H]2O`, the IC50 in the test listed under Bos taurus [1] was 2.6 relative to paclitaxel; in test [2] it was 0.45 relative to paclitaxel; in the test filed under Bos taurus [4], 1.2 relative to paclitaxel; in test [5], 0.4 relative to paclitaxel. The compound also returned an EC0.01 (relative to paclitaxel) in the test listed under Bos taurus [3] of 0.7. Moreover, in the test on ptx-10/22, the relative resistance came out at 0.96.

With `CC(=O)O[C@H]1C(=O)[C@@]2(C)[C@H]([C@H](OC(=O)c3cccc(I)c3)[C@]3(O)C[C@H](OC(=O)[C@H](O)[C@@H](NC(=O)c4ccccc4)c4ccccc4)C(C)=C1C3(C)C)[C@]1(OC(C)=O)CO[C@@H]1C[C@@H]2O`, the 50% inhibitory concentration (IC50) in the test on Burkitts lymphoma cell was 2.3 relative to paclitaxel; in the test filed under Bos taurus [1], 3.1 relative to paclitaxel; in test [2] it was 0.85 relative to paclitaxel; in the test filed under Bos taurus [4], > 1.7 relative to paclitaxel; in test [5], 1.6 relative to paclitaxel. In the test listed under Bos taurus [3], this compound returned an EC0.01 (relative to paclitaxel) of 0.79. In the test with ptx-10/22, this compound gave a relative resistance of 0.35.

Turning to `CC(=O)O[C@H]1C(=O)[C@@]2(C)[C@H]([C@H](OC(=O)c3cc(F)c(F)cc3F)[C@]3(O)C[C@H](OC(=O)[C@H](O)[C@@H](NC(=O)c4ccccc4)c4ccccc4)C(C)=C1C3(C)C)[C@]1(OC(C)=O)CO[C@@H]1C[C@@H]2O`, the IC50 is 1 relative to paclitaxel with Burkitts lymphoma cell; 3.1 relative to paclitaxel in the test listed under Bos taurus [1]; 1.9 relative to paclitaxel in test [2]; > 1.7 relative to paclitaxel in the test listed under Bos taurus [4]; 3.1 relative to paclitaxel in test [5]. Besides, the EC0.01 (relative to paclitaxel) in the test filed under Bos taurus [3] amounted to 1.5. The same compound returned a relative resistance in the test on ptx-10/22 of 0.48.

As for `COc1ccccc1C(=O)O[C@H]1[C@@H]2[C@]3(OC(C)=O)CO[C@@H]3C[C@H](O)[C@@]2(C)C(=O)[C@H](OC(C)=O)C2=C(C)[C@@H](OC(=O)[C@H](O)[C@@H](NC(=O)c3ccccc3)c3ccccc3)C[C@]1(O)C2(C)C`, the concentration for half-maximal inhibition (IC50) was 0.67 relative to paclitaxel in the test on Burkitts lymphoma cell; 1.2 relative to paclitaxel in the test filed under Bos taurus [1]; 1.9 relative to paclitaxel in test [2]; > 1.7 relative to paclitaxel in the test filed under Bos taurus [4]; 1.4 relative to paclitaxel in test [5]. In addition, the EC0.01 (relative to paclitaxel) in the test filed under Bos taurus [3] worked out at 1.5. Besides, the relative resistance in the test on ptx-10/22 is 0.95.

For the compound `CC(=O)O[C@H]1C(=O)[C@@]2(C)[C@H]([C@H](OC(=O)c3cc(N=[N+]=[N-])cc(N=[N+]=[N-])c3)[C@]3(O)C[C@H](OC(=O)[C@H](O)[C@@H](NC(=O)c4ccccc4)c4ccccc4)C(C)=C1C3(C)C)[C@]1(OC(C)=O)CO[C@@H]1C[C@@H]2O`, the IC50 in the test on Burkitts lymphoma cell was 1 relative to paclitaxel; in the test filed under Bos taurus [1], 4 relative to paclitaxel; in test [2], 1.6 relative to paclitaxel; in the test listed under Bos taurus [4] it was > 1.7 relative to paclitaxel; in test [5] it was 1.3 relative to paclitaxel. The same compound showed an EC0.01 (relative to paclitaxel) in the test filed under Bos taurus [3] of 0.67. Further, in the test with ptx-10/22, the relative resistance amounted to 0.4.

As to `CC(=O)O[C@H]1C(=O)[C@@]2(C)[C@H]([C@H](OC(=O)c3cc(F)c(F)c(F)c3)[C@]3(O)C[C@H](OC(=O)[C@H](O)[C@@H](NC(=O)c4ccccc4)c4ccccc4)C(C)=C1C3(C)C)[C@]1(OC(C)=O)CO[C@@H]1C[C@@H]2O`, the IC50 was 1.3 relative to paclitaxel in the test with Burkitts lymphoma cell; 4.7 relative to paclitaxel in the test filed under Bos taurus [1]; 3.4 relative to paclitaxel in test [2]; > 1.7 relative to paclitaxel in the test listed under Bos taurus [4]; 3.2 relative to paclitaxel in test [5]. The EC0.01 (relative to paclitaxel) in the test listed under Bos taurus [3] worked out at 1.8. For the same compound, in the test with ptx-10/22, the relative resistance was determined as 0.62.

`COc1cc(OC)cc(C(=O)O[C@H]2[C@@H]3[C@]4(OC(C)=O)CO[C@@H]4C[C@H](O)[C@@]3(C)C(=O)[C@H](OC(C)=O)C3=C(C)[C@@H](OC(=O)[C@H](O)[C@@H](NC(=O)c4ccccc4)c4ccccc4)C[C@]2(O)C3(C)C)c1`: the IC50 with Burkitts lymphoma cell is 1 relative to paclitaxel; in the test listed under Bos taurus [1] it was 4.7 relative to paclitaxel; in test [2], 5.4 relative to paclitaxel; in the test filed under Bos taurus [4], > 1.7 relative to paclitaxel; in test [5], 3.3 relative to paclitaxel. In the test listed under Bos taurus [3], this compound returned an EC0.01 (relative to paclitaxel) of 2.6. The relative resistance with ptx-10/22 came to 0.57.

Turning to `CCOc1cccc(C(=O)O[C@H]2[C@@H]3[C@]4(OC(C)=O)CO[C@@H]4C[C@H](O)[C@@]3(C)C(=O)[C@H](OC(C)=O)C3=C(C)[C@@H](OC(=O)[C@H](O)[C@@H](NC(=O)c4ccccc4)c4ccccc4)C[C@]2(O)C3(C)C)c1`, the IC50 in the test on Burkitts lymphoma cell is 1 relative to paclitaxel; in the test listed under Bos taurus [1], 1.2 relative to paclitaxel; in test [2], 1.6 relative to paclitaxel; in the test filed under Bos taurus [4], 1.4 relative to paclitaxel; in test [5], 1.7 relative to paclitaxel. This compound had an EC0.01 (relative to paclitaxel) in the test filed under Bos taurus [6] of 1.1. For the same compound, the relative resistance with ptx-10/22 stood at 0.37.

On to `CC(=O)O[C@H]1C(=O)[C@@]2(C)[C@H]([C@H](OC(=O)c3cccc(OC(C)C)c3)[C@]3(O)C[C@H](OC(=O)[C@H](O)[C@@H](NC(=O)c4ccccc4)c4ccccc4)C(C)=C1C3(C)C)[C@]1(OC(C)=O)CO[C@@H]1C[C@@H]2O`, for which the IC50 with Burkitts lymphoma cell is 1.3 relative to paclitaxel; in the test filed under Bos taurus [1], > 8.9 relative to paclitaxel; in test [2], 17 relative to paclitaxel; in the test listed under Bos taurus [4], > 1.7 relative to paclitaxel; in test [5] it was 15 relative to paclitaxel. The EC0.01 (relative to paclitaxel) in the test filed under Bos taurus [3] is more than 140. This compound also displayed a relative resistance with ptx-10/22 of 0.29.

The values above are taken from ChEMBL document CHEMBL1131103, “Synthesis and biological evaluation of 2-acyl analogues of paclitaxel (Taxol)” (J Med Chem, 1998).
